This is a sample that favours compounds with a hit; in the whole collection about 3.2% have one here.
rRNA inh HTS = inhibits bacterial ribosomal RNA function over humanized ribosomes; 1.6% of 350,000 active; E. coli WT GFP vs humanized-ribosome RFP mutants, fluorescence, 24 h; stronger effect = lower value; DMSO median 0, no signal -100; GFP signal change (wild-type ribosome), % (no concentration beside the values);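 active = significant combined selectivity score with lowered wild-type GFP, culture density cut under 30%, mutant RFP and density less affected; inactive = any of these conditions unmet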
DENV2 CPE = inhibitors of DENV2 cytopathic effect. DENV2-infected cells, cytopathic effect rescue, plate reader. AID 651640. 1.7% of 350,000 active. CPE inhibition, % at 9.99 µM; in the data active = CPE inhibition above about 20%, passing the limit was not always enough; tested in BHK-21 cells;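 note: 0% = median of neutral control wells and 100% = median of positive control wells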
MLL AF4-AF9 inh = inhibitors of human MLL-AF4/AF9 interaction | P42568 | AlphaScreen, biotin-AF4 peptide binding to FLAG-AF9 | inhibition, % at 10 µM | 0.47% of 350,000 active | AID 651704;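 active = every replicate reaching a set inhibition limit, whatever the replicate mean, cut at about 25% in these data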;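 note: 0% = plate neutral control median and 100% = total signal loss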
PfHsp90 yeast 2 = growth inhibition of yeast expressing Plasmodium Hsp90. S. cerevisiae expressing PfHsp90, BacTiter-Glo ATP, 48 h; yeast lacking PDR1 and PDR3 efflux regulators. 0.32% of 310,000 active. inhibition, % at 9.4 µM;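 active = every replicate shows inhibition above about 80%, whatever the replicate mean, limit read from the data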;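 note: 0% = DMSO neutral controls and 100% = 20 µM radicicol positive controls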
Cneo AK release = causes C. neoformans cell lysis. adenylate kinase release luminescence, 4 h; normalised: neutral wells 0, clomiphene wells 100. lysis activity, % at 15 µM. 0.2% of 360,000 active;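 active = mean lysis activity across replicates of at least 80%, whatever share of replicates individually reach that level; inactive = mean lysis activity below 80%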
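Test system: log-phase Cryptococcus neoformans yeast cells; Quantity: yeast cell density of 5 × 10^6 cells/mL; Buffer or medium: YPD; Doses: single compound concentration per well; Timing: 4 h at 37 °C static, read 1 h later; Measured by: AK luminescence; Read-out basis: lysis from increased AK signal; Control set: Clomiphene as positive control.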
S100A4 inh HTS = inhibitors of human S100A4 binding to myosin IIA peptide; 0.14% of 360,000 active; S100A4/TAMRA-MyoIIA peptide fluorescence polarization; AID 652163; inhibition, % at 10.7 µM;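 active = mean inhibition of at least 70% across replicates, with every replicate also reaching that level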
Target sequence (P26447 whole entry, looked up): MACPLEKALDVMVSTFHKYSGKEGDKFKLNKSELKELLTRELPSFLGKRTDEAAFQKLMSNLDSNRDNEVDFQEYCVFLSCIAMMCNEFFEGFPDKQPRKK
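Material: S100A4 monomer (human). Medium: Calcium-containing HEPES buffer, pH 7.2. Probe or stimulus: labelled myosin peptide probe, 5 nM. Compound dosing: one concentration per compound. Timing: polarization read 5 min after assay mix addition, stable 5–60 min. Benchmarks: DMSO as neutral control, TFP as positive control.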
An asterisk follows results filed as active.

C[C@@H]1CCCCO[C@H](CN(C)C(=O)Nc2ccc(C(F)(F)F)cc2)[C@H](C)CN([C@H](C)CO)C(=O)c2cc(NS(=O)(=O)c3ccccc3)ccc2O1 was read as rRNA inh HTS -2, DENV2 CPE 77*, MLL AF4-AF9 inh 1, Cneo AK release 0 and S100A4 inh HTS 0.
CC(C)NC(=O)Nc1ccc2c(c1)C(=O)N([C@@H](C)CO)C[C@H](C)[C@@H](CN(C)C(=O)Nc1ccccc1)OCCCC[C@H](C)O2 was read as rRNA inh HTS -4, DENV2 CPE 5, MLL AF4-AF9 inh 2, Cneo AK release -1 and S100A4 inh HTS -12.
`O=C(COc1ccc2c(-c3ccccc3)cc(=O)oc2c1)NC1CCS(=O)(=O)C1` (configuration not stated) gave rRNA inh HTS 9, DENV2 CPE 143*, PfHsp90 yeast 2 -9, Cneo AK release -2 and S100A4 inh HTS -5.
`C[C@@H]1CN([C@H](C)CO)C(=O)Cc2cc(NC(=O)CCCCCC(=O)Nc3ccccc3N)ccc2O[C@@H]1CN(C)Cc1ccc(Cl)c(Cl)c1` gave rRNA inh HTS -7, DENV2 CPE 84*, MLL AF4-AF9 inh 1, Cneo AK release 0 and S100A4 inh HTS -10.
Screening CC(C)C#Cc1ccc2c(c1)O[C@@H](CN(C)C(=O)CN(C)C)[C@@H](C)CN([C@@H](C)CO)S2(=O)=O returned rRNA inh HTS 4, DENV2 CPE 31*, MLL AF4-AF9 inh 0, Cneo AK release -1 and S100A4 inh HTS 7.
Screening C[C@@H]1CN([C@H](C)CO)C(=O)c2cc(NC(=O)CCCCCC(=O)Nc3ccccc3N)ccc2O[C@H]1CN(C)C(=O)Nc1ccc2c(c1)OCO2 returned rRNA inh HTS 3, DENV2 CPE -16, MLL AF4-AF9 inh -1 and S100A4 inh HTS 8.
For CN(C)CCCN(Cc1ccccc1)C(=S)Nc1ccc(F)c(Cl)c1 the results were rRNA inh HTS -46*, DENV2 CPE 5, MLL AF4-AF9 inh -4, PfHsp90 yeast 2 18, Cneo AK release 0 and S100A4 inh HTS -8.
`CCSc1ccc2c(c1)N(CCCN1CCN(C)CC1)c1ccccc1S2` gave DENV2 CPE -7, MLL AF4-AF9 inh 65*, PfHsp90 yeast 2 13, Cneo AK release 4 and S100A4 inh HTS -3.
Screening O=C(N/N=C/c1ccccn1)c1cccs1 returned rRNA inh HTS -24*, DENV2 CPE 0, MLL AF4-AF9 inh -8, PfHsp90 yeast 2 2 and S100A4 inh HTS 5.
Screening C[C@@H]1CN([C@@H](C)CO)C(=O)CCCn2cc(nn2)CO[C@@H]1CN(C)Cc1cccc(C(=O)O)c1 returned rRNA inh HTS 1, DENV2 CPE 30*, MLL AF4-AF9 inh -17, Cneo AK release 10 and S100A4 inh HTS 8.
`C[C@@H]1CN([C@@H](C)CO)C(=O)c2cc(NC(=O)c3ccccc3)ccc2O[C@@H](C)CCCCO[C@@H]1CN(C)C(=O)c1ccccc1` gave rRNA inh HTS 2, DENV2 CPE -3, MLL AF4-AF9 inh -2, Cneo AK release 2 and S100A4 inh HTS -10.
`Cc1ccc(S(=O)(=O)N[C@@H]2CC[C@@H](CC(=O)NCCN3CCCCC3)O[C@H]2CO)cc1` gave rRNA inh HTS 1, DENV2 CPE -6, MLL AF4-AF9 inh 0, Cneo AK release -4 and S100A4 inh HTS 2.
Screening CCNC(=O)C[C@H]1CC[C@@H](NS(=O)(=O)c2ccc(F)cc2)[C@@H](CO)O1 returned rRNA inh HTS 2, DENV2 CPE -4, MLL AF4-AF9 inh -1, Cneo AK release 0 and S100A4 inh HTS -7.
Screening O=C(C1CCCC1)N1CC2(C1)[C@@H](c1ccccc1)[C@H](CO)N2C(=O)NC1CCCC1 returned rRNA inh HTS 0, DENV2 CPE 5, MLL AF4-AF9 inh -1 and S100A4 inh HTS 1.
`c1ccc(N2CCCCC2)c(Nc2nc3ccccc3n3cnnc23)c1` gave rRNA inh HTS 13, DENV2 CPE -1, MLL AF4-AF9 inh 2, PfHsp90 yeast 2 18, Cneo AK release 0 and S100A4 inh HTS -2.
`CO[C@H]1CN(C)C(=O)c2ccc(NC(=O)Nc3ccc(Cl)cc3)cc2OC[C@H](C)N(C)C[C@H]1C` gave rRNA inh HTS 1, DENV2 CPE 27*, MLL AF4-AF9 inh 7, Cneo AK release -7 and S100A4 inh HTS 4.
`C[C@@H]1CN([C@H](C)CO)C(=O)c2cccc(N(C)C)c2O[C@H]1CN(C)Cc1ccc(C(=O)O)cc1` gave rRNA inh HTS 2, DENV2 CPE 11, MLL AF4-AF9 inh -12, Cneo AK release -2 and S100A4 inh HTS 5.
C[C@@H]1CN([C@H](C)CO)C(=O)c2cccc(N(C)C)c2O[C@H]1CN(C)Cc1ccncc1 was read as rRNA inh HTS -2, DENV2 CPE 20*, MLL AF4-AF9 inh -5, Cneo AK release 0 and S100A4 inh HTS -5.

Assay outcomes: PubChem BioAssay, Broad Institute
